This note sets out measurements from ChEMBL document CHEMBL1221300, “Synthesis and biochemical evaluation of a range of (4-substituted phenyl)sulfonate derivatives of 4-hydroxybenzyl imidazole-based compounds as potent inhibitors of 17alpha-hydroxylase/17,20-lyase (P45017alpha) derived from rat testicular microsomes” (Bioorg Med Chem Lett, 2010).

The first assay has as its target T1, Steroid 17-alpha-hydroxylase/17,20 lyase (Rattus norvegicus, UniProt P11715).
T1 sequence (P11715 whole entry): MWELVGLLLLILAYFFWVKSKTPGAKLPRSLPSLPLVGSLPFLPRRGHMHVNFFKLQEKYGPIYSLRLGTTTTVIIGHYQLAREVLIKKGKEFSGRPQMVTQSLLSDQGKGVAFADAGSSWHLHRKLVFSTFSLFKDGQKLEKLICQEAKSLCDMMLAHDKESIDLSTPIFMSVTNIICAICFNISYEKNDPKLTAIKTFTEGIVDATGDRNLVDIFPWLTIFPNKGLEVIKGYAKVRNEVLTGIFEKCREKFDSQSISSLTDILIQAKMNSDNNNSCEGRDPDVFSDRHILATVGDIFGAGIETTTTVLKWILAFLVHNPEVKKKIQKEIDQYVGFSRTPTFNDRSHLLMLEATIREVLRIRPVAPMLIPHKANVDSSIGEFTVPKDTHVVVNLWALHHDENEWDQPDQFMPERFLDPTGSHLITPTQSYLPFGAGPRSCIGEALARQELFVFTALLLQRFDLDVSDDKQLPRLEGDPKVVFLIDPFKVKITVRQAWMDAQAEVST
Description: Inhibition of 17-alpha-hydroxylase activity of rat testicular microsomal P450-17alpha. In short, it runs like this:
(§1)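 Rat testicular microsomal enzyme incubated with radiolabelled substrate. The radiolabelled substrate was separated from the incubation mixture and identified by thin layer chromatography. Both the 17α-hydroxylase and the 17,20-lyase components were assessed this way.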
Regarding `CCc1ccc(S(=O)(=O)Oc2ccc(Cn3ccnc3)cc2)cc1`, the IC50 (commonly the concentration needed to halve the response being measured) came to 110 nM.
In turn, `CC(=O)N1CCN(c2ccc(OCC3COC(Cn4ccnc4)(c4ccc(Cl)cc4Cl)O3)cc2)CC1` (centres undefined) [KETOCONAZOLE] had an IC50 of 2660 nM.
Still for that read-out and setting: the figure for `CCCc1ccc(S(=O)(=O)Oc2ccc(Cn3ccnc3)cc2)cc1` is 1210 nM.
In the case of `O=S(=O)(Oc1ccc(Cn2ccnc2)cc1)c1ccc(-c2ccccc2)cc1`, half-maximal inhibition (IC50) was put at 100 nM.
Turning to `Cc1ccc(S(=O)(=O)Oc2ccc(Cn3ccnc3)cc2)cc1`, half-maximal inhibition (IC50) required 40 nM.
Still for that read-out and setting: the figure for `Ic1ccc(Cn2ccnc2)cc1` is 730 nM.
The same measure, in the same setting: the figure for `Oc1ccc(Cn2ccnc2)cc1` is 2500 nM.
With `O=S(=O)(Oc1ccc(Cn2ccnc2)cc1)c1ccc(F)cc1`, inhibition was half-maximal at 200 nM (IC50).
Still for that read-out and setting: as for `c1ccc(Cn2ccnc2)cc1` [BENZYLIMIDAZOLE], the figure is more than 3000 nM.
The same measure, in the same setting: the figure for `O=S(=O)(Oc1ccc(Cn2ccnc2)cc1)c1ccc(C(F)(F)F)cc1` is 1040 nM; for `CCCCc1ccc(S(=O)(=O)Oc2ccc(Cn3ccnc3)cc2)cc1` it is 70 nM.
On the same count and under the same terms, the figure for `CCCCCc1ccc(S(=O)(=O)Oc2ccc(Cn3ccnc3)cc2)cc1` is 130 nM.

The next assay deals with T1, Steroid 17-alpha-hydroxylase/17,20 lyase. Description: Inhibition of 17,20-lyase activity of rat testicular microsomal P450-17alpha. In short, it runs like this:
as §1
`CCc1ccc(S(=O)(=O)Oc2ccc(Cn3ccnc3)cc2)cc1` displayed an IC50 of 20 nM. That is a double-digit nanomolar value.
Same read-out and setting: the figure for `CC(=O)N1CCN(c2ccc(OCC3COC(Cn4ccnc4)(c4ccc(Cl)cc4Cl)O3)cc2)CC1` (centres undefined) [KETOCONAZOLE] is 206 nM; for `CCCc1ccc(S(=O)(=O)Oc2ccc(Cn3ccnc3)cc2)cc1` it is 30 nM; for `O=S(=O)(Oc1ccc(Cn2ccnc2)cc1)c1ccc(-c2ccccc2)cc1` it is 10 nM.
Same read-out and setting: as for `Cc1ccc(S(=O)(=O)Oc2ccc(Cn3ccnc3)cc2)cc1`, the figure is 30 nM.
Turning to `Ic1ccc(Cn2ccnc2)cc1`, the concentration for half-maximal inhibition (IC50) was 164 nM. Compared with the last molecule, the IC50 is about 5.5-fold higher.
With `Oc1ccc(Cn2ccnc2)cc1`, half-maximal inhibition (IC50) required 1470 nM.
Turning to `O=S(=O)(Oc1ccc(Cn2ccnc2)cc1)c1ccc(F)cc1`, inhibition was half-maximal at 14 nM (IC50). This IC50 is about 100-fold lower than that of the molecule before.
Same read-out and setting: the figure for `c1ccc(Cn2ccnc2)cc1` [BENZYLIMIDAZOLE] is more than 3000 nM; for `O=S(=O)(Oc1ccc(Cn2ccnc2)cc1)c1ccc(C(F)(F)F)cc1` it is 34 nM.
As to `CCCCc1ccc(S(=O)(=O)Oc2ccc(Cn3ccnc3)cc2)cc1`, half-maximal inhibition (IC50) required 40 nM.
`CCCCCc1ccc(S(=O)(=O)Oc2ccc(Cn3ccnc3)cc2)cc1` registered an IC50 of 160 nM.
